Reference: ChEMBL document CHEMBL5712920, “The histone methyltransferase inhibitor A-366 enhances hemoglobin expression in erythroleukemia cells upon co-exposure with chemical inducers in culture” (J Biol Res (Thessalon), 2021)
Active and inactive are the calls of the source. The calls are words filed in the database; no cut-off is given here.

Legend:
FLC clone 745 [1] = assay: Induction of cell cycle arrest in mouse FLC clone 745 cells assessed as accumulation cells at S phase at 10^-6 M after 48 hrs by PI staining based flow cytometric analysis (reference value: 29.53%); format: functional; settings: dose 1 10^-6M, at 1 µM
How it was run: (§1)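 MEL cells plated at 5 × 10^5 per well and synchronized by serum deprivation for 24 h. Cells then incubated with compound at 10−6 M, alone or with HMBA 5 × 10−3 M, for 24, 48 and 72 h. Fixed in 70% ethanol overnight at 4 °C, stained with propidium iodide, and DNA content measured by flow cytometry to assign subG1, G1, S, G2/M and >4N fractions.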

[2] = Cytotoxicity against HMBA-stiumulated mouse FLC clone 745 cells assessed as cell viability measured after 48 hrs by Neubauer chamber based microscopic analysis (reference value: 50.563%); format: toxicity; settings: HMBA-stimulated FLC clone 745 cells, read-out: Activity
FLC clone 745 [3] = assay: Induction of cell cycle arrest in HMBA-stimulated mouse FLC clone 745 cells assessed as accumulation cells at S phase at 10^-6 M after 72 hrs by PI staining based flow cytometric analysis (reference value: 19.52%); format: functional; settings: dose 1 10^-6M, at 1 µM; how it was run: as §1
FLC clone 745 [4] = assay: Induction of cell cycle arrest in mouse FLC clone 745 cells assessed as accumulation cells at > 4N phase at 10^-6 M after 48 hrs by PI staining based flow cytometric analysis (reference value: 7.11%); format: functional; settings: dose 1 10^-6M, at 1 µM; how it was run: as §1
FLC clone 745 [5] = assay: Induction of cell cycle arrest in mouse FLC clone 745 cells assessed as accumulation cells at subG1 phase at 10^-6 M after 48 hrs by PI staining based flow cytometric analysis (reference value: 9.79%); format: functional; settings: dose 1 10^-6M, at 1 µM; how it was run: as §1
FLC clone 745 [6] = assay: Induction of cell cycle arrest in mouse FLC clone 745 cells assessed as accumulation cells at G2/M phase at 10^-6 M after 72 hrs by PI staining based flow cytometric analysis (reference value: 24.82%); format: functional; settings: dose 1 10^-6M, at 1 µM; how it was run: as §1
K562 [7] = assay: Induction of apoptosis in human K562 cells assessed as effect on caspase-3 mRNA expression level at 1 to 10 uM cells after 48 hrs by qPCR analysis; format: toxicity, cell-based; settings: k562, 48 h, dose 1-10 µM
How it was run: (§2)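 K562 cells at 10^5 cells/ml grown without compound (control) or with 10−6 M or 10−5 M compound for 48 h. Total RNA isolated, then checked by gel electrophoresis and spectrophotometry. Transcripts quantified by qPCR.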

FLC clone 745 [8] = assay: Induction of cell cycle arrest in mouse FLC clone 745 cells assessed as accumulation cells at G2/M phase at 10^-6 M after 24 hrs by PI staining based flow cytometric analysis (reference value: 14.35%); format: functional; settings: dose 1 10^-6M, at 1 µM; how it was run: as §1
FLC clone 745 [9] = assay: Induction of cell cycle arrest in mouse FLC clone 745 cells assessed as accumulation cells at > 4N phase at 10^-6 M after 72 hrs by PI staining based flow cytometric analysis (reference value: 14.89%); format: functional; settings: dose 1 10^-6M, at 1 µM; how it was run: as §1
[10] = Inhibition of G9a/GLP in HMBA-stiumulated mouse FLC clone 745 cells assessed as increase in erythroid differentiation at IC50 concentration measured after 96 hrs by benzidine-H2O2 based assay (reference value: 79.45%); settings: condition erythroleukemia
FLC clone 745 [11] = assay: Induction of cell cycle arrest in HMBA-stimulated mouse FLC clone 745 cells assessed as accumulation cells at > 4N phase at 10^-6 M after 72 hrs by PI staining based flow cytometric analysis (reference value: 4.66%); format: functional; settings: dose 1 10^-6M, at 1 µM; how it was run: as §1
FLC clone 745 [12] = assay: Induction of cell cycle arrest in HMBA-stimulated mouse FLC clone 745 cells assessed as accumulation cells at > 4N phase at 10^-6 M after 24 hrs by PI staining based flow cytometric analysis (reference value: 9.83%); format: functional; settings: dose 1 10^-6M, at 1 µM; how it was run: as §1
FLC clone 745 [13] = assay: Induction of cell cycle arrest in HMBA-stimulated mouse FLC clone 745 cells assessed as accumulation cells at subG1 phase at 10^-6 M after 24 hrs by PI staining based flow cytometric analysis (reference value: 41.78%); format: functional; settings: dose 1 10^-6M, at 1 µM; how it was run: as §1
FLC clone 745 [14] = assay: Induction of cell cycle arrest in HMBA-stimulated mouse FLC clone 745 cells assessed as accumulation cells at G1/G0 phase at 10^-6 M after 72 hrs by PI staining based flow cytometric analysis (reference value: 7.19%); format: functional; settings: dose 1 10^-6M, at 1 µM; how it was run: as §1
FLC clone 745 [15] = assay: Induction of cell cycle arrest in HMBA-stimulated mouse FLC clone 745 cells assessed as accumulation cells at S phase at 10^-6 M after 48 hrs by PI staining based flow cytometric analysis (reference value: 31.43%); format: functional; settings: dose 1 10^-6M, at 1 µM; how it was run: as §1
K562 [16] = assay: Induction of apoptosis in human K562 cells assessed as effect on caspase-9 mRNA expression level at 1 to 10 uM cells after 48 hrs by qPCR analysis; format: toxicity, cell-based; settings: k562, 48 h, dose 1-10 µM; how it was run: as §2
FLC clone 745 [17] = assay: Induction of cell cycle arrest in HMBA-stimulated mouse FLC clone 745 cells assessed as accumulation cells at S phase at 10^-6 M after 24 hrs by PI staining based flow cytometric analysis (reference value: 21.59%); format: functional; settings: dose 1 10^-6M, at 1 µM; how it was run: as §1
FLC clone 745 [18] = assay: Induction of cell cycle arrest in mouse FLC clone 745 cells assessed as accumulation cells at S phase at 10^-6 M after 24 hrs by PI staining based flow cytometric analysis (reference value: 28.46%); format: functional; settings: dose 1 10^-6M, at 1 µM; how it was run: as §1
FLC clone 745 [19] = assay: Inhibition of G9a/GLP in HMBA-stiumulated mouse FLC clone 745 cells assessed as increase in HBB mRNA expression at 10^-6 M after 48 hrs by qPCR analsysis; format: cell-based; settings: dose 1.0 10^-6M
How it was run: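 MEL cells treated for 48 h with HMBA 5 × 10−3 M plus compound at 10−6 M. Total RNA reverse-transcribed, and β-globin transcripts measured by qPCR. Data normalized to β-actin using the 2−ΔΔCt method; Student's t-test.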

FLC clone 745 [20] = assay: Induction of cell cycle arrest in mouse FLC clone 745 cells assessed as accumulation cells at > 4N phase at 10^-6 M after 24 hrs by PI staining based flow cytometric analysis (reference value: 13.47%); format: functional; settings: dose 1 10^-6M, at 1 µM; how it was run: as §1
[21] = Cytotoxicity against mouse FLC clone 745 cells assessed as reduction in cell viability measured after 48 hrs by Neubauer chamber based microscopic analysis; format: toxicity
[22] = Inhibition of G9a/GLP in HMBA-stiumulated mouse FLC clone 745 cells assessed as increase in erythroid differentiation at IC50 concentration measured after 72 hrs by benzidine-H2O2 based assay (reference value: 69.6%); settings: condition erythroleukemia
FLC clone 745 [23] = assay: Cytotoxicity against mouse FLC clone 745 cells assessed as reduction in cell viability at IC50 concentration measured up to 96 hrs by Neubauer chamber based microscopic analysis; format: toxicity; settings: flc clone 745, 96 h
How it was run: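 MEL-745 cells treated continuously with compound at its previously determined 48 h IC50, without inducer, for up to 96 h. Total cell number counted daily in a Neubauer chamber. Final DMSO ≤0.2% v/v.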

FLC clone 745 [24] = assay: Induction of cell cycle arrest in mouse FLC clone 745 cells assessed as accumulation cells at subG1 phase at 10^-6 M after 24 hrs by PI staining based flow cytometric analysis (reference value: 24.11%); format: functional; settings: dose 1 10^-6M, at 1 µM; how it was run: as §1
FLC clone 745 [25] = assay: Induction of cell cycle arrest in mouse FLC clone 745 cells assessed as accumulation cells at G1/G0 phase at 10^-6 M after 24 hrs by PI staining based flow cytometric analysis (reference value: 19.61%); format: functional; settings: dose 1 10^-6M, at 1 µM; how it was run: as §1
FLC clone 745 [26] = assay: Induction of cell cycle arrest in HMBA-stimulated mouse FLC clone 745 cells assessed as accumulation cells at subG1 phase at 10^-6 M after 48 hrs by PI staining based flow cytometric analysis (reference value: 43.83%); format: functional; settings: dose 1 10^-6M, at 1 µM; how it was run: as §1

## COc1cc2c(cc1OCCCN1CCCC1)N=C(N)C21CCC1
FLC clone 745 [1]
  Activity: 29.12%
[2]
  viability at 48 h: 42.8%
FLC clone 745 [3]
  Activity: 19.84%
FLC clone 745 [4]
  Activity: 9.4%
FLC clone 745 [5]
  Activity: 18.28%
FLC clone 745 [6]
  Activity: 11.32%
K562 [7]
  Activity: Non-Toxic
FLC clone 745 [8]
  Activity: 9.04%
FLC clone 745 [9]
  Activity: 11.78%
[10]
  inhibition (INH): 83.75%
FLC clone 745 [11]
  Activity: 2.89%
FLC clone 745 [12]
  Activity: 9.28%
FLC clone 745 [13]
  Activity: 55.4%
FLC clone 745 [14]
  Activity: 8.17%
FLC clone 745 [15]
  Activity: 28.62%
K562 [16]
  Activity: Non-Toxic
FLC clone 745 [17]
  Activity: 1.26%
FLC clone 745 [18]
  Activity: 23.91%
FLC clone 745 [19]
  inhibition: Active
FLC clone 745 [20]
  Activity: 9.49%
[21]
  IC50 at 48 h: > 100 µM
[22]
  inhibition (INH): 76.6%
FLC clone 745 [23]
  Activity: Non-Toxic
FLC clone 745 [24]
  Activity: 37.13%
FLC clone 745 [25]
  Activity: 20.43%
FLC clone 745 [26]
  Activity: 50.9%
